Measurements gathered from unrelated publications.
Lines come from different studies, so protocols differ.
CSF1R: Macrophage colony-stimulating factor 1 receptor (CSF1R, Homo sapiens, UniProt P07333)
CSF1R autoinhibited: Macrophage colony-stimulating factor 1 receptor, autoinhibited (CSF1R, Homo sapiens, UniProt P07333)

The remaining binding of `O=C(c1ccc(Nc2ncc(Cl)c(-c3cc4ccccc4s3)n2)cc1)N1CCC(N2CCCC2)CC1` is reported as 24% (CSF1R; binding, competition with immobilised ligand; 1 µM).
For `COc1ncc2cc3ccccc3nc2c1C#N`, the remaining binding was 97% (CSF1R autoinhibited; cell-free assay, competition with immobilised ligand; 5 µM).
`COc1cc(-c2cn(C3CCc4c(F)cccc4N(CC(F)(F)F)C3=O)nn2)ccc1-n1cnc(C)c1` (stereo not drawn) has a remaining binding of 100% (CSF1R autoinhibited; cell-free assay, competition with immobilised ligand; 1 µM).
The remaining binding of `CN(C)c1nccc(-c2cnn3ncccc23)n1` is reported as 100% (CSF1R autoinhibited; binding; 1 µM).
With `O=C(c1ccc(Nc2nccc(-c3cc4ccccc4s3)n2)cc1)N1CCC(N2CCCC2)CC1` the remaining binding was 77% (CSF1R autoinhibited; binding, competition with immobilised ligand; 1 µM).
For `CCN1CCN(Cc2ccc(C(=O)Nc3ccc(C)c(Oc4ccc5c(c4)CC(=O)N5)c3)cc2C(F)(F)F)CC1`, the remaining binding was 2% (CSF1R; binding, competition with immobilised ligand; 1 µM).
The remaining binding of `C[C@@H]1CN(c2ccc3ncc(-c4ccc5[nH]nc(C6CC6)c5c4)n3n2)C[C@H](C)O1` is reported as 100% (CSF1R; binding, competition with immobilised ligand; 50 nM).
`COc1cnc(Nc2cccc(S(N)(=O)=O)c2)nc1N1CCN(c2ccccc2)CC1` gave a remaining binding of 100% (CSF1R; binding, competition with immobilised ligand; 1 µM).
`O=C(c1ccc(Nc2ncc(Cl)c(-c3ccc(Cl)s3)n2)cc1)N1CCC(N2CCCC2)CC1` has a remaining binding of 17% (CSF1R autoinhibited; binding, competition with immobilised ligand; 1 µM).
For `CN(C)c1nccc(-c2cnc3ncccn23)n1`, the remaining binding was 65% (CSF1R autoinhibited; binding; 1 µM).
`CCOCCn1cc(C(=O)Nc2ccc(-n3nc(-c4cccnc4)cc3C(F)(F)F)cn2)ccc1=O` gave a remaining binding of 100% (CSF1R autoinhibited; cell-free assay, competition with immobilised ligand; 1 µM).
For `CN(c1nccc(-c2cnn3ncccc23)n1)C1CC1`, the remaining binding was 88% (CSF1R; binding; 1 µM).
For `CCCOc1ccc([C@H]2[C@H](C(=O)O)[C@@H](c3ccc4c(c3)OCO4)CN2CC(=O)Nc2c(CC)cccc2CC)cc1`, the remaining binding was 61% (CSF1R autoinhibited; cell-free assay, competition with immobilised ligand; 1 µM).
With `N[C@@H]1CCN(c2nccc(-c3cnn4ncccc34)n2)C1` the remaining binding was 100% (CSF1R; binding; 1 µM).
The remaining binding of `CC(=O)C1=C(C)N(c2cccc(C(F)(F)F)c2)C(=O)N[C@@H]1c1ccc(C#N)nc1` is reported as 100% (CSF1R autoinhibited; cell-free assay, competition with immobilised ligand; 1 µM).
`Cc1nc(NC(=O)N2CCC[C@H]2C(N)=O)sc1-c1ccnc(C(C)(C)C(F)(F)F)c1` gave a remaining binding of 98% (CSF1R autoinhibited; binding, competition with immobilised ligand; 10 µM).
With `CC(=O)c1c(NS(C)(=O)=O)c2cc(-c3ccc(Cl)cc3)c(-c3ccc(Cl)cc3Cl)nc2n(C)c1=O` the remaining binding was 100% (CSF1R; cell-free assay, competition with immobilised ligand; 1 µM).
For `C[C@H]1CCN(c2nccc(-c3cnn4ncccc34)n2)C1`, the remaining binding was 100% (CSF1R; binding; 1 µM).
